Screening data (PubChem BioAssay)
CRFR2-BP ag – agonists of CRF-BP/CRF-R2 complex, primary screen, cell-based, HEK293, calcium dye fluorescence, uHTS; calcium dye fluorescence (FLIPR); percent of saturating CRF peptide response; activation, % at 13.2 µM; actives 0.46% (n = 350,000); AID 588473, 2011;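 active = activation of at least 50%, plus an integration ratio under a set limit after plate pattern correction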;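 note: plate controls were neutral control wells without compound for no effect and CRF at EC100 for full effect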
DDE Tn7 FP inh – inhibitors of Tn7 peptide binding to fibrin DD(E), primary screen, biochemical, fluorescence polarization, human fibrin, Tn7 probe | FP displacement of FITC-Tn7 peptide from fibrin DD(E); 0% = median of compound wells per plate | inhibition, % at 8.3 µM | actives 0.13% (n = 370,000) | AID 720508, 2013;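 active = inhibition above the mean of compounds falling within the control limits plus 3 SD of them, cut at about 14% in these data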;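 note: 0% = plate median of compound wells and 100% = 10 µM Aha-Tn7 peptide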
Target sequence (P02675 whole entry, looked up): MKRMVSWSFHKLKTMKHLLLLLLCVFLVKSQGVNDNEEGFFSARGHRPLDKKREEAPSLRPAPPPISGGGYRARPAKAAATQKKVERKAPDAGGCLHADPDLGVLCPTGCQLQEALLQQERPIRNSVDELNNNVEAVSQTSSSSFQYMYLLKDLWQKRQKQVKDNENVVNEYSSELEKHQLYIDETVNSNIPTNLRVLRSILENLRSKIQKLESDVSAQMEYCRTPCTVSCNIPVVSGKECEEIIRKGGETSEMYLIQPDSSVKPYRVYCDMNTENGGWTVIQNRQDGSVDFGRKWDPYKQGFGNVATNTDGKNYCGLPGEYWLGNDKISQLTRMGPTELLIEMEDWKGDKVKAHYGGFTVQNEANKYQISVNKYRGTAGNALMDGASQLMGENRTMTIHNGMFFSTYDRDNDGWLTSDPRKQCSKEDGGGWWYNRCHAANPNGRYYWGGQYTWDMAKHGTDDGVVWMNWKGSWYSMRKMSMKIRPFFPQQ
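system = human fibrin DD(E) protein | quantity = DD(E) 2 µM final | medium = Tris/NaCl/CaCl2 buffer, pH 7.8 | also added = labelled Tn7 tracer, 0.1 µM | compound dosing = single point at 8.3 µM | timing = compound with protein 10 min, then 3 h after probe, room temperature | signal = FP measurement | benchmarks = Aha-Tn7 high control | repeats = one replicate per compound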
Tn6 DDE FP – inhibitors of Tn6 peptide binding to fibrin DD(E), primary screen, biochemical, fluorescence polarization, human fibrin, Tn6 probe | Fibrinogen beta chain (Homo sapiens), P02675 | Fibrin DD(E) TRITC-Tn6 fluorescence polarization displacement | inhibition, % at 8.3 µM | actives 0.21% (n = 370,000);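 active = inhibition above a per-campaign cutoff: mean of compounds within control limits plus 3 SD, cut at about 15% in these data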;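 note: 0% = median of all compound wells on the plate and 100% = blocking peptide control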
CRFBP-R2 block – antagonists of CRF-BP/CRF-R2 complex, primary screen, cell-based, HEK293, calcium dye fluorescence, uHTS | inhibition, % at 11.8 µM | actives 0.59% (n = 350,000) | CRF-induced calcium fluorescence;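 active = inhibition of the ligand-induced calcium signal above about 50% at the single tested concentration, limit read from the data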
Tn6 DDE ctr – counter-screen hit for Tn6 peptide-fibrin DD(E) binding disruption; shares compounds with Tn6 DDE FP; TRITC-Tn6 fluorescence polarization displacement; 0% = median of compound wells, not DMSO; inhibition, % at 8.3 µM; actives 2% (n = 680);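 active = inhibition above the mean of test compounds lying between the control limits plus 3 SD of those, cut at about 14% in these data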;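 note: 0% = median of compound wells and 100% = wells with Aha-Tn7 blocking peptide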
Tn6 DDE conf – inhibitors of Tn6 peptide binding to fibrin DD(E), confirmation, biochemical, fluorescence polarization, human fibrin, Tn6 probe; shares compounds with Tn6 DDE FP; FP displacement of TRITC-Tn6 peptide from DD(E); 0% = per-plate median of test wells; inhibition, % at 8.3 µM; actives 10% (n = 680); AID 720631, 2013;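 active = inhibition above the mean of compounds lying within the control limits plus 3 SD, cut at about 16% in these data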;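 note: 100% = high control wells holding a competing inhibitor peptide at 10 µM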
* = called active by the depositor; . = not tested or not shown; + = active, no number. In the library only some 1.2% were active in any assay of this set; here they are far more common.

SMILES	CRFR2-BP ag	DDE Tn7 FP inh	Tn6 DDE FP	CRFBP-R2 block	Tn6 DDE ctr	Tn6 DDE conf
COc1ccc2noc3c2c1C(=O)c1ccccc1-3	169*	-6	52*	-115	53*	15
O=C1OC(c2ccccc2)(c2ccccc2)c2ccsc21	-1	-3	16*	50	-2	-13
CS(=O)(=O)c1cccc(C(=O)Nc2ccccc2Cc2ccccc2)c1	0	-3	16*	-2	0	-3
COc1ccc(CNc2ncnc3cc(Cl)ccc23)cc1OC	-1	3	16*	3	-9	-6
Oc1ccc(N2CCN(C(=S)NCCc3ccccc3)CC2)cc1	-2	-6	16*	-23	8	12
COC(=O)C1CN(Cc2cn(Cc3ccc(F)cc3)nn2)CCS(=O)(=O)N1Cc1ccc(OC)cc1 (stereo not drawn)	.	-3	-3	.	.	.
CCN(CC)c1ccc(/C=N/n2nnnc2N)c(O)c1	-3	1	18*	4	3	3
O=S(=O)(NCC1(N2CCOCC2)CCCCC1)c1ccccc1Cl	0	-5	-2	2	.	.
O=C(Nc1ccccc1F)Oc1cccc(OC(=O)Nc2ccccc2F)c1	0	0	15*	4	-1	0
C=C(C)C#CCNCc1ccccc1	.	0	0	.	.	.
O=C1c2ccccc2C(=O)c2c(O)c(O)cc(O)c21	4	3	65*	52*	7	88*
CCOc1ccccc1-n1c(=S)sc2c(=O)n(-c3ccc(C)cc3)c(=S)[nH]c21	2	-2	11	23	.	.
Cc1cc2cc(CNC(=O)c3ccco3)ccc2n1C	12	-5	27*	-3	6	0
O=C1N/C(=C/c2ccc(N3CCCC3)cc2)C(=O)N1c1ccccc1	21	-4	-1	-25	.	.
Fc1ccc(NC(=S)NNc2ncc(C(F)(F)F)cc2Cl)c(F)c1	56*	5	-15	42	.	.
COC(=O)[C@]12C[C@H](CC(=O)NCc3cccc(C(F)(F)F)c3)C(=O)N(Cc3ccco3)C1=C[C@H](C1CCCC1)O[C@@H]2C	.	-5	9	.	.	.
COc1ccccc1N1N=C(C(=O)c2ccccc2)C2C(=O)N(c3ccc(Br)cc3)C(=O)C21 (stereo not drawn)	42	-1	0	-20	.	.
CCOC(=O)C1(C)CCCCN1C(=O)c1cccc(Cl)c1 (stereo not drawn)	.	8	0	.	.	.
CN(C(=O)[C@@H](C1CC1)[C@@H](O)c1ccc2ccccc2c1)c1ccccc1	.	-4	-5	.	.	.
COC(=O)C1CN(Cc2cn(CCC3OCCO3)nn2)CCS(=O)(=O)N1Cc1ccc(OC)cc1 (stereo not drawn)	.	-6	1	.	.	.
CCOc1ccc(CC(=O)NCc2ccc3c(c2)cc(C)n3C)cc1	2	2	45*	-16	3	0
O=C(COC(=O)CC1CC2CCC1C2)NC(=O)NCc1ccco1 (stereo not drawn)	0	1	20*	7	1	-5
CN(CCCOC(=O)c1cc2ccccc2o1)C1CN(Cc2cn(Cc3ccc([N+](=O)[O-])cc3)nn2)S(=O)(=O)C1 (stereo not drawn)	.	-5	6	.	.	.
CC1CCN(S(=O)(=O)c2cn(CC(=O)Nc3ccc(OC(F)(F)F)cc3)cn2)CC1	3	-6	-3	6	.	.
Clc1nssc1=Nc1ccccc1	0	.	.	12	.	.
SMILES	CRFR2-BP ag	DDE Tn7 FP inh	Tn6 DDE FP	CRFBP-R2 block	Tn6 DDE ctr	Tn6 DDE conf
CC(CCN1CCC(C(O)(c2ccccc2)c2ccccc2)CC1)Oc1cccc(Cl)c1 (stereo not drawn)	.	-1	-1	.	.	.
COc1ccc(C(=O)NCc2nnc(SCC(=O)Nc3cc(OC)ccc3OC)o2)cc1	-2	-2	15*	-5	5	-2
COCCN(CC1CCCN(C2Cc3ccccc3C2)C1)C(=O)c1ccc(C(C)=O)cc1 (stereo not drawn)	1	5	16*	-22	-2	-3
O=C(COC(=O)c1c[nH]c(=O)[nH]c1=O)Nc1ccccc1F	0	2	7	4	.	.
COc1ccc(OC)c(C(=O)NC(CC(N)=O)c2ccc(NCCN3CCCC3)c([N+](=O)[O-])c2)c1 (stereo not drawn)	0	4	16*	-1	4	-5
CCn1c(=O)c(=O)[nH]c2cc(C(=O)NC3CCCc4ccccc43)ccc21 (stereo not drawn)	-1	10	18*	1	-1	-2
CCOc1ccc(CCNC(=O)Cc2ccc(S(=O)(=O)N3CCOCC3)s2)cc1OCC	-2	-6	-6	15	.	.
Cc1cc2ccccc2n1CCNC(=O)C1CCCCC1	5	-8	39*	-27	0	-3
CC(=O)C1=C(C)Nc2ncnn2C1c1ccccc1OCc1ccccc1 (stereo not drawn)	0	6	18*	-6	3	2
CC(C)CSc1nnc(-c2ccco2)n1C	.	1	-7	.	.	.
CCN1CC=C2C(C1)C(c1ccc(Cl)s1)C(C#N)=C(N)C2(C#N)C#N (stereo not drawn)	44	3	16*	-20	-2	-3
N#C/C(=C\c1cccnc1)C(=O)Nc1ccc(O)cc1F	-1	0	49*	2	-2	-1
CCN1/C(=C/C=C/c2oc3ccc(-c4ccccc4)cc3[n+]2CC)Oc2ccc(-c3ccccc3)cc21	227*	-6	+	-171	53*	93*
O=[N+]([O-])c1cc2ccccc2c(O)c1O	-2	2	-4	7	.	.
CCCCCOCC1CC(C/C(C)=N/NC(N)=S)C(=O)O1 (stereo not drawn)	0	10	15*	5	-1	-11
O=C(NN=Cc1ccc(O)cc1)c1cc(-c2ccc(Cl)cc2)n[nH]1	.	1	-6	.	.	.
O=C(CSc1nnc(-c2ccccn2)n1Cc1ccco1)Nc1ccc2c(c1)OCO2	1	2	15*	2	9	3
C[C@@H]1CN([C@H](C)CO)C(=O)c2cc(NC(=O)Nc3ccc(C(F)(F)F)cc3)ccc2O[C@H]1CN(C)S(=O)(=O)c1cccs1	1	2	54*	-1	-2	9
c1ccc(-c2nc(-n3ccnc3)nc(-n3ccnc3)n2)cc1	1	7	15*	-7	2	-3
CC(=O)C(Cc1ccccc1)NC(=O)COc1ccc2c(c1)OCO2 (stereo not drawn)	-1	-2	0	0	.	.
Cc1ccc2[nH]c(C)c(/C=C/c3cc[n+](C)cc3)c2c1	46	-39	0	-30	.	.
COc1cc(/C=C/c2c([N+](=O)[O-])c(=O)n(C)c(=O)n2C)cc(OC)c1OC	0	-4	-7	-7	.	.
